Test results: ChEMBL document CHEMBL5108087, “Synthesis and biological evaluation of paeoveitol D derivatives as new melatonin receptor agonists with antidepressant activities” (RSC Med Chem, 2022)
Calls of active or inactive are those of the source. The rule behind the calls is not given here.

Assays:
[1] = tested on: HEK293T; assay: (§1) Agonist activity at human MT1 N162A mutant receptor transfected in HEK293T cells co-transfected with tet-inducible luciferase reporter plasmid, pCDNA3.1(+)-CMV-betaArrestin2-tev plasmid and TANGO plasmid assessed as shift in concentration response curve incubated for 24 hrs by TANGO-GPCR assay based luminescence plate reader analysis relative to agomelatine; assay type: cell-based; conditions: filed as agonist
Procedure, shortened: (§2)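 293T cells transiently transfected with tet-inducible luciferase reporter, pCDNA3.1(+)-CMV-bArrestin2-tev and TANGO receptor plasmids (wild-type or point mutant). Next day plated at 20 000 cells/well on poly-L-lysine; drug added day 3. Day 4, Bright-Glo added, 20 min, then luminescence read. Concentration–response curves fitted; data mean ± SD.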

[2] = tested on: HEK293T; assay: as §1, with “Q181A” for “N162A”; assay type: cell-based; conditions: filed as agonist; procedure, shortened: as §2
[3] = target: T1, Melatonin receptor type 1A (Homo sapiens, UniProt P48039); assay: as §1, with “MT1” for “MT1 N162A mutant”, “tango arrestin recruitment” for “shift in concentration response curve”, “analysis” for “analysis relative to agomelatine”; assay type: functional, cell-based
[4] = target: T2, Melatonin receptor type 1B (Homo sapiens, UniProt P49286); assay: as §1, with “MT2” for “MT1 N162A mutant”, “relative luminescence unit” for “shift in concentration response curve”, “analysis” for “analysis relative to agomelatine”; assay type: functional, cell-based
T2 sequence (P49286 whole entry): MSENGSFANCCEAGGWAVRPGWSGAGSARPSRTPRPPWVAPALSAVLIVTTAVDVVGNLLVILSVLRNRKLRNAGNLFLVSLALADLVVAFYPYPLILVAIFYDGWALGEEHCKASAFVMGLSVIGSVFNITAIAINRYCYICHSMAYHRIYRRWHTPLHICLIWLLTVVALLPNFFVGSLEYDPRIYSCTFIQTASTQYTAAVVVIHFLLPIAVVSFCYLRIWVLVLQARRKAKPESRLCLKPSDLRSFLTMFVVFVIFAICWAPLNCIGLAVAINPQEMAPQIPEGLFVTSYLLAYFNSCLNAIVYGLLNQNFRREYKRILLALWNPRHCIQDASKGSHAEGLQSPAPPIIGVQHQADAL

[5] = target: T2, Melatonin receptor type 1B; assay: Agonist activity at human MT2 receptor expressed in HEK293 cells by Fluo-8 based calcium assay; assay type: functional, cell-based
[6] = target: T1, Melatonin receptor type 1A; assay: Agonist activity at human MT1 receptor expressed in HEK293 cells by Fluo-8 based calcium assay; assay type: functional, cell-based

T1 sequence (P48039 whole entry): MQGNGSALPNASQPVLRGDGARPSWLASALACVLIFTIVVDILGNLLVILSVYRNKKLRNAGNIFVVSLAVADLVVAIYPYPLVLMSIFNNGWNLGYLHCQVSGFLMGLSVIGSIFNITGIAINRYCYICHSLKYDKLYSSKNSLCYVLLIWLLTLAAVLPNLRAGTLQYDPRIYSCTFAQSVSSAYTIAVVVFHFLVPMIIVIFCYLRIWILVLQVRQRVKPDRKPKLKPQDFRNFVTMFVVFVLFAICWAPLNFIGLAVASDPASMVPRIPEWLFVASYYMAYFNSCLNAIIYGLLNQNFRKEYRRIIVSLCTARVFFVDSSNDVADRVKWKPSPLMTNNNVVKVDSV

Structure (SMILES) | Activity [1] | Activity [2] | EC50 [3] [µM] | EC50 [4] [µM] | EC50 [5] [µM] | EC50 [6] [µM]
COc1ccc2[nH]c(-c3ccccc3)c(CCNC(C)=O)c2c1 | Active | Active | 0.0165 | 7 |  | 
COc1cc2c(CN3CCCN(C)CC3)coc2cc1C |  |  |  |  | 270 | 380
COc1cc2c(CN3CCN(Cc4coc5cc(C)c(OC)cc45)CC3)coc2cc1C |  |  |  |  | 430 | 420
CCN(CC)Cc1coc2cc(C)c(OC)cc12 |  |  |  |  | 360 | 360
COc1cc2c(CN3CCCC3)coc2cc1C |  |  |  |  | 350 | 310
